Measurements of several laboratories.
Compare with care: the assays were run in different laboratories.
Medium: plasma

SMILES	test system	setting	quantity	result
CC(C)n1c(C2CCNCC2)nc2c([N+](=O)[O-])c(Br)c(Br)cc21	human	oral, 75 mg, patients	AUC(0-t)	288 ng·h/mL
CC(=O)N(C)[C@H]1CCN(C(=O)c2cnc3c(c2)C[C@](C)(c2ccc(F)cc2)N3)C1	male human	oral, 15 mg, multiple doses, once daily	AUC(0-inf)	2.22 µM·h
OC[C@H]1O[C@@H](c2cc(Cc3ccc(C4CC4)cc3)c(Cl)c3c2CCO3)[C@H](O)[C@@H](O)[C@@H]1O	human	oral, 0.3 mg, single dose, fed	AUC(0-inf)	31 ng·h/mL
C=CC(=O)NC1CCN(c2ncc3ncnc(Nc4ccc(Oc5ccc6c(c5)ncn6C)c(C)c4)c3n2)CC1	male human	oral, 60 mg, single dose, healthy volunteers	AUC(0-inf)	14.2 µM·h
COc1ccc2c(c1)CN(C(=O)CCN1CCC(Cc3ccccc3)CC1)CC[S@@+]2[O-]	male human	intravenous, 0.05 mg/kg, healthy volunteers	AUC(0-inf)	250 ng·h/mL
N#Cc1cccc(-c2ccc3ncc(-c4cc(F)cc(F)c4)c(N4CCC(N)CC4)c3c2)c1O	male human	oral, 20 mg, single dose	AUC	2360 ng·h/mL
CC(C)c1nc(N(C)S(C)(=O)=O)nc(-c2ccc(F)cc2)c1/C=C/[C@@H](O)C[C@@H](O)CC(=O)O	human	oral, 10 mg, single dose, healthy volunteers	AUC(0-inf)	36.7 ng·h/mL
COc1ccc(-c2c(Nc3ccccn3)[nH]c3c(C4=CCCCC4)c(-c4ccccc4)nn3c2=O)cc1	human	oral, 150 mg once daily, multiple doses, steady state, patients	AUC(0-t)	93600 ng·h/mL
O=C(COc1ccc(Cl)cc1)NC12CC(c3nnc([C@H]4C[C@@H](OC(F)(F)F)C4)o3)(C1)C2	human	oral, 45 mg, multiple doses, once daily, steady state, healthy volunteers	AUC	36.5 µM·h
COc1ccc(F)cc1C(=O)NCc1ccc(-c2nn([C@@H](C)C(F)(F)F)c(N)c2C(N)=O)cc1	human	oral, 200 mg, single dose, fasted	AUC(0-inf)	90200 ng·h/mL
